Shown are actives, neighbours in structure and some others; about 4.9% of the full set was active somewhere.
STAT1 activator: STAT1 signaling activation; 200,000 tested, 2.6% active; NIH 3T3 STAT1-luciferase reporter, IFN-gamma, luminescence; 100% = IFN-gamma alone, no compound; activation (% of control), % at 5.5 µM;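 active means activation above the screen-wide mean activation plus 3 SD, cut at about 130% in these data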;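 further: raw ratio to IFN-gamma control signal so 100% means no change and 0% no light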
STAT3 blocker: inhibitors of IL-6 induced STAT3 signaling. U3A cells, IL-6 STAT3-luciferase reporter, luminescence; host cell line lacks STAT1. AID 862. inhibition, % at 5.5 µM. 190,000 tested, 0.89% active;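 active means inhibition above the mean inhibition across all screened compounds plus 3 SD, cut at about 44% in these data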;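 further: 0% = DMSO only wells and 100% = 100 µM nifuroxazide control wells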
STAT3 activator: increases IL-6 driven STAT3 reporter signal; U3A cells, IL-6 STAT3-luciferase reporter, luminescence; 100% = signal with IL-6 EC80 alone; activation (% of control), % at 5.6 µM; 190,000 tested, 0.91% active; AID 871;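 active means activation above the screen-wide mean of compound activation plus 3 SD, cut at about 130% in these data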;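 further: 0% = background luminescence of wells with medium and substrate only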
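Detection: reporter luminescence signal / Assay system: STAT1-lacking human U3A cells, STAT3 luciferase reporter / Incubation: compound pre-incubation 1 h before IL-6, then 6 h stimulation at 37 °C / Control set: IL-6-only high control / Read-out: % activation relative to IL-6 control / Probe or stimulus: Interleukin-6, 33 ng/mL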
NF-kB expr up: compounds increasing NF-kB expression in human neuronal cells | AID 1239 | 190,000 tested, 1.6% active | fold change at 12.5 µM | NF-kB reporter expression; stronger effect = higher value; in the data active means fold change above about 3.3
APP 5'UTR act: activates APP 5'UTR luciferase reporter. SH-SY5Y APP 5'UTR luciferase reporter, luminescence; zero percent = DMSO vehicle wells. activation, % at 2 µM. 190,000 tested, 1% active. AID 1276;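 active means activation above a set limit, based on mean plus 3 SD of controls, cut at about 140% in these data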
STAT1 inh: inhibitors of IFN-gamma induced STAT1 signaling; NIH 3T3 STAT1-luciferase reporter, luminescence; inhibition, % at 5.5 µM; 200,000 tested, 0.35% active;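 active means inhibition above a set limit, the mean inhibition across all tested compounds plus 3 SD, cut at about 34% in these data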;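 further: 0% = IFN-gamma with DMSO and 100% = IFN-gamma with 300 µM nifuroxazide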
Numbers without * were called inactive.

What do the screens show for `S=c1[nH]nc(-c2ccc(Br)cc2)n1Cc1ccccc1`?
STAT1 activator: 106; STAT3 blocker: 0; STAT3 activator: 105; NF-kB expr up: 1; APP 5'UTR act: -18; STAT1 inh: -8

What do the screens show for `O=C1NN=C(CSc2n[nH]c(=S)s2)CS1`?
STAT1 activator: 100; STAT3 blocker: -3; STAT3 activator: 107; NF-kB expr up: 1.2; APP 5'UTR act: -5; STAT1 inh: -1

What do the screens show for `CC(=O)Nc1nc2ccccc2n1Cc1ccccc1C`?
STAT1 activator: 124; STAT3 blocker: -34; STAT3 activator: 134*; NF-kB expr up: 0.77; APP 5'UTR act: 3; STAT1 inh: -27

What do the screens show for `CCc1nc(Sc2nc(C)cc(C)n2)c2oc3ccccc3c2n1`?
STAT1 activator: 92; STAT3 blocker: -11; STAT3 activator: 115; NF-kB expr up: 4.3*; STAT1 inh: 9

Results for Nc1ccccc1SCc1cn2cccnc2n1 ?
STAT1 activator: 107; STAT3 blocker: 3; STAT3 activator: 105; NF-kB expr up: 1.1; APP 5'UTR act: 17; STAT1 inh: -8

Results for COc1ccc2[nH]c3c(=O)n4c(nc3c2c1)SCC4 ?
STAT1 activator: 93; STAT3 blocker: 24; STAT3 activator: 82; NF-kB expr up: 1.4; APP 5'UTR act: 6; STAT1 inh: 7

How did COC(=O)c1ccc2nc(-c3ccc4c(c3)OCO4)cn2c1 do in these assays?
STAT1 activator: 39; STAT3 blocker: 89*; STAT3 activator: 25; NF-kB expr up: 5*; APP 5'UTR act: 90; STAT1 inh: 66*

Results for Cc1cnc(NC(=O)CCNC(=O)c2ccccc2Cl)s1 ?
STAT1 activator: 104; STAT3 blocker: -5; STAT3 activator: 105; NF-kB expr up: 1.2; APP 5'UTR act: 14; STAT1 inh: -4

What do the screens show for `COc1ccc(C/C(C)=N/NC(=S)Nc2ccccc2F)cc1`?
STAT1 activator: 126; STAT3 blocker: 16; STAT3 activator: 91; NF-kB expr up: 0.72; APP 5'UTR act: 176*; STAT1 inh: -30

Results for COc1ccc(N2CCN(C(=O)CSc3nnc4n3C(C)(C)Cc3ccccc3-4)CC2)cc1 ?
STAT1 activator: 98; STAT3 blocker: 11; STAT3 activator: 95; NF-kB expr up: 0.48; APP 5'UTR act: -12; STAT1 inh: 3

How did O=C(N/N=C/C(Br)=C/c1ccccc1)c1cccs1 do in these assays?
STAT1 activator: 148*; STAT3 blocker: 15; STAT3 activator: 90; NF-kB expr up: 7.5*; APP 5'UTR act: 147*; STAT1 inh: -55

What do the screens show for `COc1ccc(C(=O)Nc2ccc(-c3cn4ccsc4n3)cc2)cc1S(=O)(=O)N1CCOCC1`?
STAT1 activator: 89; STAT3 blocker: 32; STAT3 activator: 79; NF-kB expr up: 0.82; APP 5'UTR act: -14; STAT1 inh: 12

Results for Cc1ccc2c(c1)CCCN2C(=O)c1ccncc1 ?
STAT1 activator: 102; STAT3 blocker: -4; STAT3 activator: 104; NF-kB expr up: 1.3; APP 5'UTR act: 3; STAT1 inh: -3

Results for Cc1ccc(/C(N)=N/OC(=O)c2cccc(F)c2)cc1 ?
STAT1 activator: 137*; STAT3 blocker: -34; STAT3 activator: 128; NF-kB expr up: 4.6*; APP 5'UTR act: 15; STAT1 inh: -40

Results for COc1ccc(C(=O)Cn2c(NCCO)nc3ccccc32)cc1OC ?
STAT1 activator: 95; STAT3 blocker: 0; STAT3 activator: 101; NF-kB expr up: 0.82; APP 5'UTR act: 3; STAT1 inh: 5

Results for O=C(O)CC1=C(Nc2ccccc2)C(=O)N(c2ccccc2)C1c1ccc(Br)cc1 (configuration not stated) ?
STAT1 activator: 90; STAT3 blocker: 23; STAT3 activator: 85; NF-kB expr up: 1.3; APP 5'UTR act: 7; STAT1 inh: 9

How did CC(C)(C)c1ccc(NC(=O)Nc2ccc(OCC(=O)N3CCOCC3)cc2)cc1 do in these assays?
STAT1 activator: 134*; STAT3 blocker: 12; STAT3 activator: 95; NF-kB expr up: 5.3*; APP 5'UTR act: 117; STAT1 inh: -38

How did Cc1ccccc1-c1nc2sc3c(c2c(=O)o1)CCC3 do in these assays?
STAT1 activator: 104; STAT3 blocker: 5; STAT3 activator: 97; NF-kB expr up: 4*; APP 5'UTR act: 14; STAT1 inh: -5

What do the screens show for `O=C(CSc1nnc(SCc2ccccc2)s1)N/N=C/c1c[nH]c2ccccc12`?
STAT1 activator: 98; STAT3 blocker: 22; STAT3 activator: 90; NF-kB expr up: 1.1; APP 5'UTR act: -6; STAT1 inh: 1

What do the screens show for `COc1ccc(/C=N/NC(N)=S)cc1OC(=O)c1cccc2ccccc12`?
STAT1 activator: 130*; STAT3 blocker: 15; STAT3 activator: 95; NF-kB expr up: 0.91; APP 5'UTR act: 19; STAT1 inh: -36

How did CCOc1ccc(NC(=O)Cc2ccccc2)cc1 do in these assays?
STAT1 activator: 135*; STAT3 blocker: -6; STAT3 activator: 109; NF-kB expr up: 2.2; APP 5'UTR act: 41; STAT1 inh: -38

What do the screens show for `CCOC(=O)C1CCN(CC(=O)Nc2c(C(=O)OC)[nH]c3ccccc23)CC1`?
STAT1 activator: 91; STAT3 blocker: 20; STAT3 activator: 90; NF-kB expr up: 0.68; APP 5'UTR act: -4; STAT1 inh: 10

How did Cc1ccc(/C=N/Nc2ncc(Cl)cc2Cl)s1 do in these assays?
STAT1 activator: 125; STAT3 blocker: 21; STAT3 activator: 88; NF-kB expr up: 1.9; APP 5'UTR act: 6; STAT1 inh: -27

Results for COc1ccc(C2CC(c3c(O)cc(C)oc3=O)=NCCS2)c(OC)c1 (configuration not stated) ?
STAT1 activator: 136*; STAT3 blocker: -66; STAT3 activator: 164*; NF-kB expr up: 5.8*; APP 5'UTR act: -93; STAT1 inh: -38

How did Cc1cc(F)ccc1S(=O)(=O)Nc1ccccc1C(=O)NCc1cccnc1 do in these assays?
STAT1 activator: 96; STAT3 blocker: 1; STAT3 activator: 101; NF-kB expr up: 1.1; APP 5'UTR act: -1; STAT1 inh: 2

What do the screens show for `CCN(CC)S(=O)(=O)c1ccc(OC)c(NC(=O)c2cc(C)on2)c1`?
STAT1 activator: 101; STAT3 blocker: 0; STAT3 activator: 101; NF-kB expr up: 1; APP 5'UTR act: -8; STAT1 inh: 0

Screening data (PubChem BioAssay)
